In ChEMBL document CHEMBL1821638, “Targeting the human malaria parasite Plasmodium falciparum: in vitro identification of a new antiplasmodial hit in 4-phenoxy-2-trichloromethylquinazoline series” (Eur J Med Chem, 2011):
Active and inactive are the calls of the source. The calls are words filed in the database; no cut-off is given here.

Columns and labels:
[1] = Selectivity index, ratio of CC50 for human HepG2 cells to IC50 for chloroquine, pyrimethamine and proguanil-resistant Plasmodium falciparum W2; format: functional
Plasmodium falciparum [2] = experiment: Antiplasmodial activity against chloroquine, pyrimethamine and proguanil-resistant Plasmodium falciparum W2 infected in human A positive erythrocytes after 72 hrs by SYBR Green I assay; format: functional, organism-based; conditions: W2, 72 h
[3] = Cytotoxicity against human HepG2 cells after 72 hrs by MTT assay; format: cell-based
Outline: (§1)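 HepG2 or HFF cells seeded in RPMI with 10% foetal bovine serum, L-glutamine and penicillin/streptomycin, 37 °C, 6% CO₂; after 24 h, medium with various compound concentrations added for 72 h. Wells checked microscopically for precipitate. MTT in serum-free medium 2 h at 37 °C, formazan dissolved in DMSO, absorbance at 570 nm (630 nm reference). Viability as percent of untreated control; doxorubicin reference.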

[4] = Solubility of the compound; format: physicochemical
[5] = Cytotoxicity against human HFF cells after 72 hrs by MTT assay; format: cell-based; outline: as §1
Toxoplasma gondii = experiment: Antiparasitic activity against Toxoplasma gondii PRU tachyzoites harboring beta-Gal gene infected in human HFF cells after 72 hrs by microtiter plate based assay; format: functional, cell-based
Outline: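 T. gondii PRU-b-Gal tachyzoites kept by serial passage in confluent human foreskin fibroblast (HFF) monolayers. Compounds in DMSO (final <0.5% v/v) added at various concentrations in triplicate. Controls: DMSO-treated, pyrimethamine, and uninfected drug-free monolayers. Incubated 72 h at 37 °C, 6% CO2. Read by colorimetric microtiter assay.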

HepG2 = experiment: Cytotoxicity against human HepG2 cells at > 125 uM after 72 hrs by MTT assay; format: cell-based; conditions: hepg2, 72 h; outline: as §1
Plasmodium falciparum [6] = experiment: Antiplasmodial activity against chloroquine, pyrimethamine and proguanil-resistant Plasmodium falciparum W2 infected in human A positive erythrocytes at > 50 uM after 72 hrs by SYBR Green I assay; format: functional, organism-based
Outline: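 W2 strain kept in continuous culture in A+ human erythrocytes at 2.5% hematocrit. Medium was RPMI 1640 with 25 mM HEPES, 25 mM NaHCO3 and 10% A+ human serum, at 37 °C under 5% O2/5% CO2/90% N2, parasitaemia 1–6%. Drug exposure 72 h. Lysis buffer with SYBR Green I, saponin and Triton X-100, 15 min at 37 °C. Fluorescence read at ex 497/em 520 nm. IC50 by non-linear regression, mean of three independent experiments.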

Salmonella typhimurium [7] = experiment: Mutagenic activity in Salmonella Typhimurium TA102 assessed as number of spontaneous and drug-induced revertants at 25 to 125 nM after 48 hrs by Ames test; format: toxicity, organism-based; conditions: salmonella enterica subsp. enterica serovar typhimurium, 0.125 µM
Outline: (§2)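 Salmonella tester strains grown overnight in nutrient broth. Compound in DMSO added to 0.1 mL culture and preincubated 1 h at 37 °C with shaking, in duplicate. Mixed with 2 mL molten top agar and plated on Vogel-Bonner minimal agar. After 48 h at 37 °C, spontaneous and induced revertants per plate counted for each dose by laser colony counter, against negative controls.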

Salmonella typhimurium [8] = experiment: Mutagenic activity in Salmonella Typhimurium TA97a assessed as number of spontaneous and drug-induced revertants at 25 to 125 nM after 48 hrs by Ames test; format: toxicity, organism-based; conditions: salmonella enterica subsp. enterica serovar typhimurium, 0.125 µM; outline: as §2
Salmonella typhimurium [9] = experiment: Mutagenic activity in Salmonella Typhimurium TA100 assessed as number of spontaneous and drug-induced revertants at 25 to 125 nM after 48 hrs by Ames test; format: toxicity, organism-based; conditions: salmonella enterica subsp. enterica serovar typhimurium, 0.125 µM; outline: as §2
Salmonella typhimurium [10] = experiment: Mutagenic activity in Salmonella Typhimurium TA98 assessed as number of spontaneous and drug-induced revertants at 25 to 125 nM after 48 hrs by Ames test; format: toxicity, organism-based; conditions: salmonella enterica subsp. enterica serovar typhimurium, 0.125 µM; outline: as §2

| SMILES | Ratio CC50/IC50 [1] | IC50 (Plasmodium falciparum [2]) [µM] | CC50 at 72 h [3] [µM] | other results |
| --- | --- | --- | --- | --- |
| FC(F)(F)c1nc(Oc2ccc(Cl)cc2)c2ccccc2n1 | 1.1 | 68 | 72 | – |
| COc1ccccc1Oc1nc(C(Cl)(Cl)Cl)nc2ccccc12 | 1.1 | 6 | 6.7 | – |
| Cc1ccc(Oc2nc(C(Cl)(Cl)Cl)nc3ccccc23)cc1 | 13.4 | 3.2 | 42.8 | – |
| O=[N+]([O-])c1ccc(Oc2nc(C(Cl)(Cl)Cl)nc3ccccc23)cc1 | >4.6 | 3.5 | > 16 | solubility [4]: Insoluble |
| Cc1cccc(Oc2nc(C(Cl)(Cl)Cl)nc3ccccc23)c1 | 2.6 | 2.9 | 7.6 | – |
| COc1cccc(Oc2nc(C(Cl)(Cl)Cl)nc3ccccc23)c1 | 0.3 | 1.9 | 0.6 | – |
| FC(F)(F)c1ccccc1Oc1nc(C(Cl)(Cl)Cl)nc2ccccc12 | 10.6 | 3.3 | 34.9 | – |
| Cc1nc(Oc2ccc(Cl)cc2)c2ccccc2n1 | 0.9 | 28 | 26 | – |
| ClC(Cl)(Cl)c1nc(Oc2ccccc2)c2ccccc2n1 | 16 | 3.1 | 50 | – |
| O=[N+]([O-])c1ccccc1Oc1nc(C(Cl)(Cl)Cl)nc2ccccc12 | >1.6 | 4.9 | > 8 | solubility [4]: Insoluble |
| Fc1cccc(Oc2nc(C(Cl)(Cl)Cl)nc3ccccc23)c1 | 18.1 | 2.3 | 41.7 | – |
| CCc1nc(N)nc(N)c1-c1ccc(Cl)cc1 [PYRIMETHAMINE] | – | – | 7.1 | CC50 at 72 h [5]: > 50 µM; IC50 (Toxoplasma gondii): 1.1 µM |
| Cc1ccc(Oc2nc(C(Cl)(Cl)Cl)nc3ccccc23)cc1C | 8.8 | 3.3 | 29 | – |
| Fc1ccc(Oc2nc(C(Cl)(Cl)Cl)nc3ccccc23)cc1 | 12.3 | 2.4 | 29.5 | – |
| FC(F)(F)c1ccc(Oc2nc(C(Cl)(Cl)Cl)nc3ccccc23)cc1 | 16.4 | 1.8 | 29.6 | – |
| Clc1ccccc1Oc1nc(C(Cl)(Cl)Cl)nc2ccccc12 | 7.6 | 4.4 | 33.6 | – |
| Clc1nc(C(Cl)(Cl)Cl)nc2ccccc12 | >2.3 | – | – | Activity (HepG2): Non-toxic |
| ClC(Cl)(Cl)c1nc(Oc2ccc3ccccc3c2)c2ccccc2n1 | 1.6 | 2.3 | 3.6 | – |
| ClC(Cl)(Cl)c1nc(Oc2cccc3ccccc23)c2ccccc2n1 | 0.6 | 3.9 | 2.4 | – |
| Clc1cccc(Oc2nc(C(Cl)(Cl)Cl)nc3ccccc23)c1 | 10.9 | 2.4 | 26.1 | – |
| Oc1nc(C(Cl)(Cl)Cl)nc2ccccc12 | <0.42 | – | 21 | Activity (Plasmodium falciparum [6]): inactive |
| Fc1ccccc1Oc1nc(C(Cl)(Cl)Cl)nc2ccccc12 | 7.7 | 5 | 38.3 | – |
| Cc1ccccc1Oc1nc(C(Cl)(Cl)Cl)nc2ccccc12 | 4.6 | 5.5 | 25.1 | – |
| O=[N+]([O-])c1cccc(Oc2nc(C(Cl)(Cl)Cl)nc3ccccc23)c1 | 12.1 | 3 | 36.3 | – |
| COc1cccc2c1C(=O)c1c(O)c3c(c(O)c1C2=O)C[C@@](O)(C(=O)CO)C[C@@H]3O[C@H]1C[C@H](N)[C@H](O)[C@H](C)O1 [DOXORUBICIN] | – | – | 0.2 | Activity (Salmonella typhimurium [7]): Toxic; Activity (Salmonella typhimurium [8]): Toxic; CC50 at 72 h [5]: 0.03 µM; Activity (Salmonella typhimurium [9]): Toxic; Activity (Salmonella typhimurium [10]): Toxic |
| C[C@H]1c2cccc(O)c2C(=O)C2=C(O)[C@]3(O)C(=O)C(C(N)=O)=C(O)[C@@H](N(C)C)[C@@H]3[C@@H](O)[C@@H]21.O [DOXYCYCLINE] | 4.2 | 4.8 | 20 | – |
| COc1ccc(Oc2nc(C(Cl)(Cl)Cl)nc3ccccc23)cc1 | 11.8 | 2.9 | 34.1 | – |
| FC(F)(F)c1cccc(Oc2nc(C(Cl)(Cl)Cl)nc3ccccc23)c1 | 10.9 | 2.3 | 25.1 | – |
